ARFGAP1 inhibitor: inhibitors of rat ARFGAP1; Q62848; Arfgap1-stimulated ARF1 GTP hydrolysis, GDP FP detection; inhibition, % at 16.5 µM; actives 0.26% (n = 360,000); AID 651572;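 active means inhibition above a per-plate limit, mean inhibition of low control wells plus 3 SD, cut at about 25% in these data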;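 further: 0% = DMSO wells with enzyme and 100% = wells lacking Arfgap1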
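Material: truncated rat Arfgap1 GAP domain; Incubation: compound-enzyme preincubation 20 min, reaction 120 min, detection 60 min, 25 °C; Read-out: percent inhibition of Arfgap1-stimulated GTP hydrolysis; Technique: FP, GDP Alexa 633 tracer displaced from anti-GDP antibody, 620/688 nm; Controls: No-Arfgap1 wells (100%) versus DMSO full-reaction wells (0%); Replication: single well per compound.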
MsrA act: bovine methionine sulfoxide reductase A activation; purified bovine MsrA, absorbance read-out; activation, % at 10.6 µM; actives 0.3% (n = 360,000); AID 602163; in the data active means activation above about 7.5%;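 further: 0% = vehicle and 100% = reference activator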
MsrA inhibitor: inhibits bovine methionine sulfoxide reductase A | purified bovine MsrA, absorbance read-out | inhibition, % at 15.5 µM | actives 0.75% (n = 360,000) | AID 651718; in the data active means inhibition above about 4.5%;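 further: 0% = vehicle wells with enzyme and 100% = reference inhibitor wells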
ASAP1 GAP inh: ASAP1 ArfGAP inhibition | ASAP1-stimulated ARF1 GTP hydrolysis, GDP FP detection | inhibition, % at 16.5 µM | actives 0.19% (n = 360,000) | AID 624377; in the data active means inhibition above about 25%;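 further: 0% = vehicle with enzyme and substrate and 100% = no enzyme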
Target sequence (Q9ULH1 325-724 limits assumed): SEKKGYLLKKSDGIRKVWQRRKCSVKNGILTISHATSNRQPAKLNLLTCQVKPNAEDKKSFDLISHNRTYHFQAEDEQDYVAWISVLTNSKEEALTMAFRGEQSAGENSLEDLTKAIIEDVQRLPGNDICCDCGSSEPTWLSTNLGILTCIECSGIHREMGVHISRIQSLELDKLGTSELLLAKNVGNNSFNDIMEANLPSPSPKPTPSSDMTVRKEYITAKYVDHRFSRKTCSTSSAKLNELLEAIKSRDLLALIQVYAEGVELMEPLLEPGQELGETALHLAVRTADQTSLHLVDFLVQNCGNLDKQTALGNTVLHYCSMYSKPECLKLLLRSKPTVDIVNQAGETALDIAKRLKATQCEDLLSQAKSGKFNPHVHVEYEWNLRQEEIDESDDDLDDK
ARFGAP1 confirm: confirmation of rat ARFGAP1 inhibitors; shares compounds with ARFGAP1 inhibitor; ARFGAP1-stimulated ARF1 GTP hydrolysis, GDP tracer FP; inhibition, % at 16.5 µM; actives 30% (n = 890);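 active means average inhibition over triplicates above the hit cutoff set in the earlier primary screen, cut at about 25% in these data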;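 further: 0% = Arfgap1 plus ARF1-GTP with DMSO and 100% = wells lacking Arfgap1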
Active calls of the source: *; · = no result given. In the library only some 1.4% were active in any assay of this set; here they are far more common.

SMILES	ARFGAP1 inhibitor	MsrA act	MsrA inhibitor	ASAP1 GAP inh	ARFGAP1 confirm
CCOC(=O)Cn1nc(-c2ccccc2)ccc1=O	-14.5	-0.8	1.7	2.7	·
COc1cc(/C=N/NC(=O)c2ccc(Cl)c(S(N)(=O)=O)c2)ccc1OCC(N)=O	44.0*	-10.0	3.5	-8.7	7.7
Cc1c(NC(=O)C(C)OC(=O)c2cc(Cl)ccc2O)c(=O)n(-c2ccccc2)n1C (configuration not stated)	13.0	-3.6	0.4	13.0	·
Cc1ccc2c(c1)nnn2C1CCN(C(=O)c2ccccc2F)CC1	-5.3	0.1	0.9	-14.7	·
C=CCn1c(C)nnc1SCC(=O)Nc1ccccc1C(=O)NC1CC1	24.7*	-2.5	-2.6	3.9	-2.8
CC1(C)Cc2ccccc2-c2nnc(SCC(=O)N3CCc4ccccc43)n21	26.8*	-2.9	-1.0	21.9	23.7
O=C(NCCCN1CCN(CCCNC(=O)c2ccc3c(c2)OCO3)CC1)c1ccc2c(c1)OCO2	5.5	-0.7	-0.9	-11.4	·
O=P(OC1CCS(=O)(=O)C1)(c1ccccc1)c1ccccc1 (configuration not stated)	26.6*	-2.5	-0.6	3.2	-0.6
CCN(CC)CCNC(=O)c1ccc(NC(=O)c2cc(-c3ccco3)nc3ccccc23)cc1	25.5*	-4.1	3.4	4.4	1.1
Clc1ccc2c(N/N=C/c3cccc(Br)c3)ccnc2c1	38.1*	-5.7	-0.7	16.5	62.6*
COc1cccc(-c2csc(N3CCN(C(=O)Nc4ccc(Cl)cc4)CC3)n2)c1	28.1*	-0.3	0.3	3.0	5.8
CC1(CCC(=O)N2CCCC(N3CCN(c4cccc(C(F)(F)F)c4)CC3)C2)CC1 (configuration not stated)	2.2	-0.7	-0.7	4.8	·
Nc1ccc(-c2nc3cc(N)ccc3o2)cc1	-3.8	-7.6	4.1	9.6	·
O=C1c2ccccc2/C(=C\c2ccc(Br)nc2)N1c1ccccc1	-5.0	·	1.2	5.1	·
CC(=O)c1c(C)nc(Nc2nc3ccccc3s2)nc1C	25.1*	-2.5	0.0	-9.8	-0.8
CCOc1cc(/C=C2\SC(=N)N(c3nonc3N)C2=O)ccc1OCCN1CCOCC1	32.0*	-0.7	3.6	23.4	37.6*
COc1ccc(OC)c([N+](=O)[O-])c1C(N)=O	25.7*	-1.9	1.9	8.0	-4.6
CCOC(=O)Cn1c(=O)cc(C)c2cccc(C)c21	29.7*	-0.5	0.9	5.5	4.5
CCOc1ccc(NC(=O)CCc2c(C)nn(-c3ccc(N4CCCCC4)nn3)c2C)cc1	-16.6	2.8	-1.0	-6.2	·
Cc1ccc(S(=O)(=O)Nc2ccc(NC(=O)Nc3cccc(C(F)(F)F)c3)cc2)cc1	29.7*	-2.2	-1.1	21.8	29.5*
Cn1cccc([N+](=O)[O-])c1=O	-4.9	-9.1	2.1	16.7	·
CC(C)(C)CC(C)(C)NC(=O)/C=C/C(=O)O	25.1*	-5.3	-0.5	-15.6	-1.7
CCOC(=O)c1csc(NC(=O)CSc2nnnn2-c2ccc3c(c2)OCCO3)n1	4.0	-8.1	-0.3	7.2	·
Fc1cccc(Nc2nc3ccccc3n3nnnc23)c1	4.8	-6.7	3.2	-15.9	·
Clc1ccc2c(N/N=C/c3ccccc3Br)ccnc2c1	26.6*	-1.5	0.4	1.4	25.6*
SMILES	ARFGAP1 inhibitor	MsrA act	MsrA inhibitor	ASAP1 GAP inh	ARFGAP1 confirm
CCN(CC(=O)NCCc1ccc(S(N)(=O)=O)cc1)Cc1ccccc1	1.8	-7.3	2.4	5.0	·
CCn1c(COc2cc(C)ccc2C(C)C)nnc1SCC(=O)Nc1nccs1	24.7*	-3.0	0.4	-6.3	-5.3
COc1cc(Cl)c(NC2=CC(=O)C(=O)c3ccccc32)c(OC)c1	27.7*	-0.6	-0.8	2.3	-0.7
Cc1cc(=O)oc(C)c1C(=O)N1CCN(C)CC1	24.7*	-1.4	0.0	12.7	-1.4
COc1ccccc1N1CCN(C(=O)c2cc3n(n2)C(C(F)(F)F)CC(c2ccco2)N3)CC1 (configuration not stated)	29.9*	3.6	0.4	0.3	-3.4
S=c1[nH]c2ccc(Cl)cc2[nH]1	-5.3	-2.1	-0.8	1.5	·
CCCCOC(=O)NC(NCC(O)c1ccccc1)(C(F)(F)F)C(F)(F)F (configuration not stated)	30.7*	-2.6	0.0	4.7	-5.8

From PubChem BioAssay
